Assay results published in ChEMBL document CHEMBL5674880 (PLoS One, 2018).

Legend:
[1] = biological target: Histone-lysine N-methyltransferase SMYD3 (Homo sapiens, UniProt Q9H7B4); test: Inhibition of SMYD3 (unknown origin)
SHP77 = test: Antiproliferative activity against human SHP77 cells expressing KRAS G12V mutant; format: functional, cell-based
DOHH-2 = test: Antiproliferative activity against human DOHH-2 cells in 2D growth culture; format: functional, cell-based
In short: (§1)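 2D monolayer proliferation screen across the 240-line Eurofins Oncopanel of human cancer cell lines (mycoplasma-negative, STR-verified). Compound was titrated to a highest tested concentration of 25 μM. Values are the mean of three replicates.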

5637 [2] = test: Antiproliferative activity against human 5637 cells in 3D growth culture; format: functional, cell-based
In short: (§2)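 3D proliferation in the Eurofins Oncopanel, with a panel of 140 human cancer cell lines grown in Matrigel. The highest concentration tested was 25 μM. Each value is the mean of three replicates.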

A549 = test: Antiproliferative activity against human A549 cells expressing KRAS G12S mutant; format: functional, cell-based
In short: (§3)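 Proliferation of human lung cancer cell lines (NSCLC and others) with KRAS mutant or wild-type status. Compound was tested at concentrations up to 25 µM.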

NCI-H2081 = test: Antiproliferative activity against human NCI-H2081 cells expressing wild-type KRAS; format: functional, cell-based; in short: as §3
KLE = test: Antiproliferative activity against human KLE cells in 2D growth culture; format: functional, cell-based; in short: as §1
JAR [3] = test: Antiproliferative activity against human JAR cells in 3D growth culture; format: functional, cell-based; in short: as §2
DB = test: Antiproliferative activity against human DB cells in 2D growth culture; format: functional, cell-based; in short: as §1
HOS = test: Antiproliferative activity against human HOS cells in 2D growth culture; format: functional, cell-based; in short: as §1
RD [4] = test: Antiproliferative activity against human RD cells in 3D growth culture; format: functional, cell-based; in short: as §2
[5] = Antiproliferative activity against human C4-1 cells in 3D growth culture; format: functional, cell-based; in short: as §2
[6] = Antiproliferative activity against human SK-N-BE(2)-C cells in 2D growth culture; format: functional, cell-based
In short: (§4)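 2D monolayer culture in the Eurofins Oncopanel of 240 cancer cell lines (mycoplasma negative, STR verified). Compound dosed across a concentration series with a top concentration of 25 μM. Each value is the mean of three replicates.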

C32 [7] = test: Antiproliferative activity against human C32 cells in 3D growth culture; format: functional, cell-based; in short: as §2
NCI-H23 = test: Antiproliferative activity against human NCI-H23 cells expressing KRAS G12C mutant; format: functional, cell-based; in short: as §3
HT-3 [8] = test: Antiproliferative activity against human HT-3 cells in 3D growth culture; format: functional, cell-based; in short: as §2
Hs 766 [9] = test: Antiproliferative activity against human Hs766T cells in 3D growth culture; format: functional, cell-based; in short: as §2
U-266 = test: Antiproliferative activity against human U266B1 cells in 2D growth culture; format: functional, cell-based; in short: as §4
HT-3 [10] = test: Antiproliferative activity against human HT-3 cells in 2D growth culture; format: functional, cell-based; in short: as §1
HT = test: Antiproliferative activity against human HT cells in 2D growth culture; format: functional, cell-based; in short: as §1
COR-L88 = test: Antiproliferative activity against human COR-L88 cells expressing wild-type KRAS; format: functional, cell-based; in short: as §3
AGS = test: Antiproliferative activity against human AGS cells in 2D growth culture; format: functional, cell-based; in short: as §1
T-24 = test: Antiproliferative activity against human T24 cells in 2D growth culture; format: functional, cell-based; in short: as §4
[11] = Antiproliferative activity against human HLF cells in 2D growth culture; format: functional, cell-based; in short: as §1
MX1 = test: Antiproliferative activity against human MX1 cells in 2D growth culture; format: functional, cell-based; in short: as §1
RKO [12] = test: Antiproliferative activity against human RKO cells in 2D growth culture; format: functional, cell-based; in short: as §1
C32 [13] = test: Antiproliferative activity against human C32 cells in 2D growth culture; format: functional, cell-based; in short: as §1
EB-3 = test: Antiproliferative activity against human EB-3 cells in 2D growth culture; format: functional, cell-based; in short: as §1
PC-3 [14] = test: Antiproliferative activity against human PC-3 cells in 2D growth culture; format: functional, cell-based; in short: as §1
DMS-153 = test: Antiproliferative activity against human DMS-153 cells expressing wild-type KRAS; format: functional, cell-based; in short: as §3
ES-2 [15] = test: Antiproliferative activity against human ES-2 cells in 2D growth culture; format: functional, cell-based; in short: as §1
Y79 [16] = test: Antiproliferative activity against human Y79 cells in 2D growth culture; format: functional, cell-based; in short: as §4
[17] = Antiproliferative activity against human A7 cells in 2D growth culture; format: functional, cell-based; in short: as §1
HLE = test: Antiproliferative activity against human HLE cells in 2D growth culture; format: functional, cell-based; in short: as §1
[18] = Antiproliferative activity against human SK-N-BE(2)-C cells in 3D growth culture; format: functional, cell-based
In short: (§5)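 3D growth in matrigel, within a 140-cell-line panel of the Eurofins Oncopanel (mycoplasma negative, STR verified). Compound dosed across a concentration series with a top concentration of 25 μM. Each value is the mean of three replicates.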

NCI-H441 = test: Antiproliferative activity against human NCI-H441 cells expressing KRAS G12V mutant; format: functional, cell-based; in short: as §3
SK-LU-1 = test: Antiproliferative activity against human SK-LU-1 cells expressing KRAS G12D mutant; format: functional, cell-based
NCI-H2029 = test: Antiproliferative activity against human NCI-H2029 cells expressing wild-type KRAS; format: functional, cell-based; in short: as §3
[19] = Antiproliferative activity against human C4-1 cells in 2D growth culture; format: functional, cell-based; in short: as §1
NCI-H2122 = test: Antiproliferative activity against human NCI-H2122 cells expressing KRAS G12C mutant; format: functional, cell-based; in short: as §3
JAR [20] = test: Antiproliferative activity against human JAR cells in 2D growth culture; format: functional, cell-based; in short: as §1
J82 [21] = test: Antiproliferative activity against human J82 cells in 3D growth culture; format: functional, cell-based; in short: as §2
COR-L105 = test: Antiproliferative activity against human COR-L105 cells expressing wild-type KRAS; format: functional, cell-based; in short: as §3
[22] = Antiproliferative activity against human MT-3 cells in 2D growth culture; format: functional, cell-based; in short: as §1
SH-4 [23] = test: Antiproliferative activity against human SH-4 cells in 3D growth culture; format: functional, cell-based; in short: as §5
SH-4 [24] = test: Antiproliferative activity against human SH-4 cells in 2D growth culture; format: functional, cell-based; in short: as §4
ES-2 [25] = test: Antiproliferative activity against human ES2 cells in 3D growth culture; format: functional, cell-based; in short: as §2
Hs 766 [26] = test: Antiproliferative activity against human Hs 766T cells in 2D growth culture; format: functional, cell-based; in short: as §1
Y79 [27] = test: Antiproliferative activity against human Y79 cells in 3D growth culture; format: functional, cell-based; in short: as §5
[28] = Antiproliferative activity against human MT-3 cells in 3D growth culture; format: functional, cell-based; in short: as §2
SR = test: Antiproliferative activity against human SR cells in 2D growth culture; format: functional, cell-based; in short: as §4
EM-2 = test: Antiproliferative activity against human EM-2 cells in 2D growth culture; format: functional, cell-based; in short: as §1
RD [29] = test: Antiproliferative activity against human RD cells in 2D growth culture; format: functional, cell-based; in short: as §1
[30] = Antiproliferative activity against human HLF cells in 3D growth culture; format: functional, cell-based; in short: as §2
[31] = Antiproliferative activity against human BC1 cells in 2D growth culture; format: functional, cell-based; in short: as §1
J82 [32] = test: Antiproliferative activity against human J82 cells in 2D growth culture; format: functional, cell-based; in short: as §1
RKO [33] = test: Antiproliferative activity against human RKO cells in 3D growth culture; format: functional, cell-based; in short: as §5
SW1573 = test: Antiproliferative activity against human SW1573 cells expressing KRAS G12C mutant; format: functional, cell-based
HepG2 = test: Antiproliferative activity against human HepG2 cells; format: functional, cell-based
PC-3 [34] = test: Antiproliferative activity against human PC-3 cells in 3D growth culture; format: functional, cell-based; in short: as §2
H4 = test: Antiproliferative activity against human H4 cells in 2D growth culture; format: functional, cell-based; in short: as §1
DMS-53 = test: Antiproliferative activity against human DMS-53 expressing wild-type KRAS; format: functional, cell-based; in short: as §3
5637 [35] = test: Antiproliferative activity against human 5637 cells in 2D growth culture; format: functional, cell-based; in short: as §1
DK-MG = test: Antiproliferative activity against human DK-MG cells in 2D growth culture; format: functional, cell-based; in short: as §1

Sequence of Histone-lysine N-methyltransferase SMYD3 (Q9H7B4 whole entry): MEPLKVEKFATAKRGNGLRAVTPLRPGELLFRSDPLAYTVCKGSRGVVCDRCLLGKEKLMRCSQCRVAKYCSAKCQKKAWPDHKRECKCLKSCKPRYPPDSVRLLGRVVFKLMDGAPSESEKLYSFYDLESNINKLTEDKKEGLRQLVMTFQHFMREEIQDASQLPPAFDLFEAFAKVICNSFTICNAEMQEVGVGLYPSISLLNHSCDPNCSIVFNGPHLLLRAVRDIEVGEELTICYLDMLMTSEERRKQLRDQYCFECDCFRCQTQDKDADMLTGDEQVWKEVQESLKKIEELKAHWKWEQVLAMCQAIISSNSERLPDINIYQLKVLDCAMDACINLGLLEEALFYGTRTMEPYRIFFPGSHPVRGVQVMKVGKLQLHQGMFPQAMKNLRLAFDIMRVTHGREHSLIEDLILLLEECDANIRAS

Compound `O=C1Cc2cc(C(=O)N[C@H]3C[C@H]4CC[C@@H](C3)N4S(=O)(=O)CC3CCN(CCCC(F)(F)F)CC3)c(Cl)cc2N1` has an IC50 [1] of 0.005 µM.

With `N[C@H]1CC[C@H](S(=O)(=O)N2[C@@H]3CC[C@H]2C[C@@H](NC(=O)c2cc(C4CC4)on2)C3)CC1` the IC50 (SHP77) was greater than 20 µM, the IC50 (DOHH-2) was greater than 25 µM and the IC50 5637 [2] was greater than 25 µM. It also gave an IC50 (A549) greater than 20 µM, an IC50 (NCI-H2081) greater than 20 µM and an IC50 (KLE) greater than 25 µM. For the same compound, the IC50 (JAR [3]) was greater than 25 µM, the IC50 (DB) was greater than 25 µM and the IC50 (HOS) was greater than 25 µM. For the same compound, the IC50 (RD [4]) was greater than 25 µM, the IC50 [5] was greater than 25 µM and the IC50 [6] was greater than 25 µM. The IC50 (C32 [7]) was greater than 25 µM, the IC50 (NCI-H23) was greater than 20 µM and the IC50 (HT-3 [8]) was greater than 25 µM. It also gave an IC50 (Hs 766 [9]) greater than 25 µM, an IC50 (U-266) greater than 25 µM and an IC50 (HT-3 [10]) greater than 25 µM. It also gave an IC50 (HT) greater than 25 µM, an IC50 (COR-L88) greater than 20 µM and an IC50 (AGS) greater than 25 µM. It also gave an IC50 (T-24) greater than 25 µM, an IC50 [11] greater than 25 µM and an IC50 (MX1) greater than 25 µM. For the same compound, the IC50 (RKO [12]) was greater than 25 µM, the IC50 (C32 [13]) was greater than 25 µM and the IC50 (EB-3) was greater than 25 µM. For the same compound, the IC50 (PC-3 [14]) was greater than 25 µM, the IC50 (DMS-153) was greater than 20 µM and the IC50 (ES-2 [15]) was greater than 25 µM. It also gave an IC50 (Y79 [16]) greater than 25 µM, an IC50 [17] greater than 25 µM and an IC50 (HLE) greater than 25 µM. For the same compound, the IC50 [18] was greater than 25 µM, the IC50 (NCI-H441) was greater than 20 µM and the IC50 (SK-LU-1) was greater than 20 µM. For the same compound, the IC50 (NCI-H2029) was greater than 20 µM, the IC50 [19] was greater than 25 µM and the IC50 (NCI-H2122) was greater than 20 µM. For the same compound, the IC50 (JAR [20]) was greater than 25 µM, the IC50 (J82 [21]) was greater than 25 µM and the IC50 (COR-L105) was greater than 20 µM. For the same compound, the IC50 [22] was greater than 25 µM, the IC50 (SH-4 [23]) was greater than 25 µM and the IC50 (SH-4 [24]) was greater than 25 µM. It also gave an IC50 (ES-2 [25]) greater than 25 µM, an IC50 (Hs 766 [26]) greater than 25 µM and an IC50 (Y79 [27]) greater than 25 µM. For the same compound, the IC50 [28] was greater than 25 µM, the IC50 (SR) was greater than 25 µM and the IC50 (EM-2) was greater than 25 µM. The IC50 (RD [29]) was greater than 25 µM, the IC50 [30] was greater than 25 µM and the IC50 [31] was greater than 25 µM. It also gave an IC50 (J82 [32]) greater than 25 µM, an IC50 (RKO [33]) greater than 25 µM and an IC50 (SW1573) greater than 20 µM. It also gave an IC50 (HepG2) greater than 40 µM, an IC50 (PC-3 [34]) greater than 25 µM and an IC50 (H4) greater than 25 µM. For the same compound, the IC50 (DMS-53) was greater than 20 µM, the IC50 5637 [35] was greater than 25 µM and the IC50 (DK-MG) was greater than 25 µM.
